The values below come from ChEMBL document CHEMBL1130238, “Synthesis and biological activity of a series of potent fluoromethyl ketone inhibitors of recombinant human calpain I” (J Med Chem, 1997).

Molecules are shown by their SMILES. pIC50: −log10 of the molar value. Starred links: 1 amine or outer side, 2 acyl side, 3 side chain; linkers in the order of their positions; H or OH if unused. Non-standard residues stand in square brackets, D forms with d. Residues, ends and D or L forms follow the SMILES beside them. ξ: configuration not given here. *: point of attachment. Hydrocinnamoyl = O=C(CCc1ccccc1)*; ξF = NC(Cc1ccccc1)C(=O)O; Cbz = O=C(OCc1ccccc1)*; Boc = CC(C)(C)OC(=O)*; ξL = CC(C)CC(N)C(=O)O; CO = O=C([*:1])[*:2]; NHBn = c1ccc(CN*)cc1; ξAbu = CCC(N)C(=O)O; ξS = NC(CO)C(=O)O; CH2F = FC*

In experiment [1] the target is Cathepsin B (Homo sapiens) (UniProt P07858). The experiment is described as follows: Compound was tested for inhibitory against cathepsin B. An outline of the steps: (§1)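 Rates of enzyme inactivation for cathepsins B and L were measured using Cbz-Phe-Arg-AMC as the fluorogenic substrate, under previously published assay conditions.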
The target in experiment [2] is Procathepsin L (Homo sapiens) (UniProt P07711). Description: Compound was tested for inhibitory against cathepsin L. An outline of the steps:
as §1

Experiment [3] concerns the target T1, Calpain-1 catalytic subunit (Homo sapiens) (UniProt P07384).
T1 sequence (whole entry): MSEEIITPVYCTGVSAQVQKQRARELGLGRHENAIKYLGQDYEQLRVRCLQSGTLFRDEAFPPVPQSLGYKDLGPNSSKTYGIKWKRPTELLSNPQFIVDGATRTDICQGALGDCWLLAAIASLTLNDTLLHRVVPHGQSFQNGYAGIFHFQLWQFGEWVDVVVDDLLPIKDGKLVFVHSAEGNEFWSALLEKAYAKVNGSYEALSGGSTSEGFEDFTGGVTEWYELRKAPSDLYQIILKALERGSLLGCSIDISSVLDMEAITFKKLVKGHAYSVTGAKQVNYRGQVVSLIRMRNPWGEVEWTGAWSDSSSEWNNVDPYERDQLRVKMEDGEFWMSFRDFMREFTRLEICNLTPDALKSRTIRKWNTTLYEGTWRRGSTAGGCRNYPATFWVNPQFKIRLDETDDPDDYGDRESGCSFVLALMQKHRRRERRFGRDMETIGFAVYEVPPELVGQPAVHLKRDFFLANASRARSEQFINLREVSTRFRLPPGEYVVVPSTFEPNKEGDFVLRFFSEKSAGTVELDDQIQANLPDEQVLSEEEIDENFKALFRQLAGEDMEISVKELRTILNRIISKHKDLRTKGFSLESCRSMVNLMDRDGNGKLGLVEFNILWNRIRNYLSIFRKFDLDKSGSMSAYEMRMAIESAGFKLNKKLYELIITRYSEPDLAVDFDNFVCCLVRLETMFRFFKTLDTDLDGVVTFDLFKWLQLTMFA
The experiment is described as follows: Inhibition of Calpain-I receptor.

Experiment [4] has as its system MOLT-4. Description: Inhibitory activity against MOH-4 cells(Human Leukemia T- cells) using intact cell assay method. The experiment is classed as functional, cell-based. The method, boiled down: (§2)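 Molt-4 cells (2×10^7/mL in HEPES-buffered saline, pH 7.2–7.5) were preincubated with inhibitor for 10 min at 37 °C, then challenged for 30 min at 37 °C by adding medium containing inhibitor, 10 mM Ca2+ and 40 μM ionomycin. Lysates were immunoblotted for calpain I-mediated spectrin breakdown products. Percent inhibition came from densitometry against no-inhibitor samples; IC50 by nonlinear regression.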

Experiment [5] deals with MOLT-4. The experiment is described as follows: Inhibitory activity against […] cells(Human Leukemia T- cells) using intact cell assay method, at 10 uM. It is filed as functional. The method, boiled down:
as §2

For experiment [6], the target named is Cathepsin B (Homo sapiens) (UniProt P07858). The experiment is described as follows: Compound was tested for inhibitory activities against cathepsin B. An outline of the steps:
as §1

Experiment [7] has as its target Procathepsin L (Homo sapiens) (UniProt P07711). The experiment is described as follows: Compound was tested for inhibitory activity against cathepsin L. The method, boiled down:
as §1

For experiment [8] the target is unchanged. Description: Compound was tested for inhibitory against cathepsin L. The method, boiled down:
as §1

The target in experiment [9] is T1, Calpain-1 catalytic subunit (Homo sapiens). The experiment is described as follows: Compound was tested for inhibitory uM.
In experiment [10] the target is Cathepsin B (Homo sapiens) (UniProt P07858). The experiment is described as follows: Compound was tested for inhibitory activity against cathepsin B. An outline of the steps:
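Rate of inactivation of cathepsin B, with Cbz-Phe-Arg-AMC as substrate.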

The target is the same in experiment [11]. Description: Compound was tested for inhibitory against Cathepsin B. An outline of the steps: as §1

Sequence of Procathepsin L (Homo sapiens) (P07711 114-333 limits assumed): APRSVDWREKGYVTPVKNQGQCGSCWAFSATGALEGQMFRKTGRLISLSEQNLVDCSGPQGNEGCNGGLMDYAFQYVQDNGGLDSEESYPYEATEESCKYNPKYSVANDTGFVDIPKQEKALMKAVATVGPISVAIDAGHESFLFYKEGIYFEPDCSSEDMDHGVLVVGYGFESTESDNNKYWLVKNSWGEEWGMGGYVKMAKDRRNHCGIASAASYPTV

`CC(C)C[C@H](NC(=O)CCc1ccccc1)C(=O)NC(Cc1ccccc1)C(=O)CF` (stereo partly specified) (Hydrocinnamoyl-Leu-[ξF]-CH2F): the K in [1] amounted to 600 M⁻¹ s⁻¹; in experiment [2], 800 M⁻¹ s⁻¹; in experiment [3], 26600 M⁻¹ s⁻¹.

As to `CC(C)CC(NC(=O)OCc1ccccc1)C(=O)N[C@@H](CC(C)C)C(=O)NC(Cc1ccccc1)C(=O)CF` (stereo partly specified) (Cbz-[ξL]-Leu-[ξF]-CH2F), the pIC50 in experiment [4] is 7.00. Besides, the K in experiment [1] was 4600 M⁻¹ s⁻¹; in experiment [2], 256000 M⁻¹ s⁻¹; in [3], 290000 M⁻¹ s⁻¹.

Take `CC(C)C[C@H](NC(=O)OCc1ccccc1)C(=O)NC(Cc1ccccc1)C(=O)CF` (stereo partly drawn) (Cbz-Leu-[ξF]-CH2F): in [4], the pIC50 is 6.70. The K in [1] came to 300 M⁻¹ s⁻¹; in [2], 5000 M⁻¹ s⁻¹; in experiment [3] it was 136000 M⁻¹ s⁻¹.

For the compound `CC(C)C[C@H](NC(=O)OC(C)(C)C)C(=O)NC(Cc1ccccc1)C(=O)CF` (stereo partly drawn) (Boc-Leu-[ξF]-CH2F), 10 µM produced 42% inhibition in [5]. The figures for the K in experiment [2], in experiment [3] and in experiment [6] were 100 M⁻¹ s⁻¹, 68600 M⁻¹ s⁻¹ and 150 M⁻¹ s⁻¹, respectively.

`CC(C)C[C@H](NC(=O)OCc1ccccc1)C(=O)NC(COC1CCCCO1)C(=O)CF` (stereo partly specified) gave a negative logarithm of the IC50 (pIC50) in experiment [4] of 5.89. Also, the figures for the K in experiment [1], in experiment [7] and in [3] were 9000 M⁻¹ s⁻¹, 22600 M⁻¹ s⁻¹ and 100000 M⁻¹ s⁻¹, respectively.

Regarding `CC(C)[C@H](NC(=O)OCc1ccccc1)C(=O)NC(Cc1ccccc1)C(=O)CF` (stereo partly drawn) (Cbz-Val-[ξF]-CH2F), the K in experiment [1] came to 360 M⁻¹ s⁻¹; in experiment [2] it was 21500 M⁻¹ s⁻¹; in experiment [3] it was 35000 M⁻¹ s⁻¹.

For `CC(C)C[C@H](NS(=O)(=O)N1CCOCC1)C(=O)NC(Cc1ccccc1)C(=O)CF` (stereo partly specified), in experiment [4], the pIC50 is 5.00. The K in experiment [1] worked out at 100 M⁻¹ s⁻¹; in experiment [8], 3200 M⁻¹ s⁻¹; in experiment [3], 67200 M⁻¹ s⁻¹.

As for `CC(C)C[C@H](NC(=O)OCc1ccccc1)C(=O)NC(CO)C(=O)CF` (stereo partly drawn) (Cbz-Leu-[ξS]-CH2F), the K in [1] is 16300 M⁻¹ s⁻¹; in [2], 31000 M⁻¹ s⁻¹; in [3] it was 21000 M⁻¹ s⁻¹.

`CC(C)C[C@H](N)C(=O)N[C@@H](Cc1ccccc1)C(=O)CF` (H-Leu-Phe-CH2F): the K in experiment [1] was determined as 25 M⁻¹ s⁻¹; in experiment [2], 250 M⁻¹ s⁻¹; in [3], 8000 M⁻¹ s⁻¹.

With `CC(NC(=O)[C@H](Cc1ccccc1)NC(=O)OCc1ccccc1)C(=O)CF` (stereo partly specified), the K entry was “No significant inhibition” in experiment [9], 21000 M⁻¹ s⁻¹ in experiment [10] and 110000 M⁻¹ s⁻¹ in experiment [2].

`CC(C)C[C@H](NC(=O)[C@H]1O[C@@H]1C(=O)O)C(=O)NCCCCN=C(N)N` registered a K in experiment [3] of 4700 M⁻¹ s⁻¹.

`CC(C)C[C@H](NC(=O)N1CCc2ccccc2C1)C(=O)NC(Cc1ccccc1)C(=O)CF` (stereo partly specified): the negative logarithm of the IC50 (pIC50) in experiment [4] was 6.70. The K came out at 7500 M⁻¹ s⁻¹ in experiment [11] and 48400 M⁻¹ s⁻¹ in [2].

For `CC(C)C[C@H](NC(=O)NCc1ccccc1)C(=O)NC(Cc1ccccc1)C(=O)CF` (stereo partly specified) ({NHBn-CO}-Leu-[ξF]-CH2F), the pIC50 in [4] is 6.10. Further, the K in experiment [11] was 275 M⁻¹ s⁻¹; in experiment [7] it was 9400 M⁻¹ s⁻¹; in experiment [3], 67000 M⁻¹ s⁻¹.

Take `CCC(NC(=O)[C@H](CC(C)C)NC(=O)OCc1ccccc1)C(=O)CF` (stereo partly drawn) (Cbz-Leu-[ξAbu]-CH2F): the K in experiment [1] is 24500 M⁻¹ s⁻¹; in [2] it was 64000 M⁻¹ s⁻¹; in [3], 24200 M⁻¹ s⁻¹.

As usually defined, the pIC50 is −log10 of the IC50, conventionally taken in molar units. The low end stands for a high IC50, the high end for a low IC50. As a reminder, the inhibition is how much of the control response was suppressed. High values mean strong suppression, low ones little suppression.
